Measurements reported in ChEMBL document CHEMBL1151957, “Design and synthesis of novel C14-hydroxyl substituted triptolide derivatives as potential selective antitumor agents” (J Med Chem, 2009).
Calls of active or inactive are those of the source. No cut-off for these calls is given here.

Legend:
[1] = tested on: K562; test: Cytotoxicity against human K562 cells after 72 hrs by MTT assay; type: functional, cell-based; details: K562, 72 h
Method in brief: (§1)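 Cells grown at 37 °C in 5% CO2 in RPMI 1640 with 10% heat-inactivated FBS, glutamine, antibiotics and HEPES; MCF-7 medium also had sodium pyruvate and insulin. Cells in 96-well plates were treated in triplicate with graded concentrations for 72 h at 37 °C. Read-out was MTT for leukemia lines and SRB for solid-tumor lines. IC50 was set relative to control by the logit method, as mean ± SD of three independent experiments.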

[2] = tested on: MOLT-4; test: Cytotoxicity against human MOLT4 cells after 72 hrs by MTT assay; type: functional, cell-based; details: MOLT-4, 72 h; method in brief: as §1
[3] = tested on: PC-3; test: Cytotoxicity against human PC3 cells by SRB assay; type: functional, cell-based
Method in brief: (§2)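 Cells grown in RPMI 1640 with 10% heat-inactivated FBS, 2 mmol/L glutamine, 10 mmol/L HEPES pH 7.4, 5% CO2, 37 °C; MCF-7/ADR also given 1 mmol/L pyruvate and 0.01 mg/mL insulin. Treated in triplicate with graded concentrations for 72 h at 37 °C, read by SRB. IC50 (50% growth inhibition vs control) by logit method; three independent experiments.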

[4] = tested on: MDA-MB-468; test: Cytotoxicity against human MDA-MB-468 cells by SRB assay; type: functional, cell-based; method in brief: as §2
[5] = tested on: SK-OV-3; test: Cytotoxicity against human SKOV3 cells by SRB assay; type: functional, cell-based; method in brief: as §2
[6] = tested on: MKN-28; test: Cytotoxicity against human MKN28 cells after 72 hrs […]; type: functional, cell-based; details: MKN-28, 72 h; method in brief: as §1
[7] = tested on: HCT-116; test: Cytotoxicity against human HCT116 cells after 72 hrs […]; type: functional, cell-based; details: HCT-116, 72 h; method in brief: as §1
[8] = Cytotoxicity against human SW1116 cells after 72 hrs by […]; type: functional, cell-based; details: SW 1116, 72 h; method in brief: as §1
[9] = tested on: HCT-15; test: Cytotoxicity against human HCT15 cells after 72 hrs […]; type: functional, cell-based; details: HCT-15, 72 h; method in brief: as §1
[10] = tested on: SMMC-7721; test: Cytotoxicity against human SMMC7721 cells after 72 hrs […]; type: functional, cell-based; details: SMMC-7721, 72 h; method in brief: as §1
[11] = tested on: Bel-7402; test: Cytotoxicity against human Bel7402 cells after 72 hrs by […]; type: functional, cell-based; details: Bel-7402, 72 h; method in brief: as §1
[12] = Cytotoxicity against human 786-O cells after 72 hrs […]; type: functional, cell-based; details: 786-0, 72 h; method in brief: as §1
[13] = tested on: MDA-MB-231; test: Cytotoxicity against human MDA-MB-231 cells after 72 hrs […]; type: functional, cell-based; details: MDA-MB-231, 72 h; method in brief: as §1
[14] = tested on: MCF7; test: Cytotoxicity against human MCF7 cells after 72 hrs […]; type: functional, cell-based; details: MCF7, 72 h; method in brief: as §1
[15] = tested on: SK-OV-3; test: Cytotoxicity against human SKOV3 cells after 72 hrs by […]; type: functional, cell-based; details: SK-OV-3, 72 h; method in brief: as §1
[16] = Cytotoxicity against human HO8910 cells after 72 hrs by […]; type: functional, cell-based; details: HO-8910, 72 h; method in brief: as §1
[17] = tested on: PC-3; test: Cytotoxicity against human PC3 cells after 72 hrs by […]; type: functional, cell-based; details: PC-3, 72 h; method in brief: as §1
[18] = tested on: DU-145; test: Cytotoxicity against human DU145 cells after 72 hrs by […]; type: functional, cell-based; details: DU-145, 72 h; method in brief: as §1
[19] = tested on: KB; test: Cytotoxicity against human KB cells after 72 hrs […]; type: functional, cell-based; method in brief: as §1
[20] = Cytotoxicity against human Rh30 cells after 72 hrs by […]; type: functional, cell-based; details: SJRH30, 72 h; method in brief: as §1
[21] = tested on: HeLa; test: Cytotoxicity against human HeLa cells after 72 hrs […]; type: functional, cell-based; method in brief: as §1
[22] = tested on: U-251; test: Cytotoxicity against human U251 cells after 72 hrs […]; type: functional, cell-based; details: U-251, 72 h; method in brief: as §1
[23] = Cytotoxicity against multidrug-resistant human MCF7/ADR cells by SRB assay; type: functional, cell-based; details: NCI/ADR-RES; method in brief: as §2
[24] = tested on: K562; test: Resistant factor, ratio of IC50 for multidrug-resistant human K562/A02 cells to IC50 for human K562 cells; type: functional
Method in brief: (§3)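 Resistance factor is the IC50 in the MDR line divided by the IC50 in its parental line. Both come from 72 h growth-inhibition assays: MTT for the leukemia pair, SRB for the solid-tumor pairs.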

[25] = tested on: KB; test: Resistant factor, ratio of IC50 for multidrug-resistant human KB/VCR cells to IC50 for human KB cells; type: functional; method in brief: as §3
[26] = tested on: MCF7; test: Resistant factor, ratio of IC50 for multidrug-resistant human MCF7/ADR cells to IC50 for human MCF7 cells; type: functional; method in brief: as §3
[27] = tested on: MDR; test: Cytotoxicity against multidrug-resistant human KB/VCR cells by SRB assay in presence of MDR reversing agent verapamil; type: functional, cell-based
Method in brief: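 KB/VCR cells exposed to test agents together with the MDR reversal agent verapamil. Growth inhibition was read by SRB assay after 72 h treatment; each point is the mean of three independent experiments.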

[28] = tested on: SK-OV-3; test: Antitumor activity against human SKOV3 cells xenografted in BALB/cA nu/nu mouse assessed as tumor growth inhibition at 2 mg/kg, po measured on day 21 postinfection; type: functional; set-up: scale not given: the % may be the effect or the level left
Method in brief: (§4)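 Nude BALB/cA nu/nu mice, 4-5 weeks old, received 1 mm³ tumor fragments implanted sc into the right flank by trocar. At 100-200 mm³ they were randomized, six per group, and dosed po daily in vehicle; controls got vehicle alone. Calipers twice weekly; V = length×width²/2; RTV = Vt/V0; T/C (%) = mean RTV treated / mean RTV control ×100. Student t test.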

[29] = tested on: SK-OV-3; test: Antitumor activity against human SKOV3 cells xenografted in BALB/cA nu/nu mouse assessed as tumor growth inhibition at 4 mg/kg, po measured on day 21 postinfection; type: functional; set-up: scale not given: the % may be the effect or the level left; method in brief: as §4
[30] = tested on: PC-3; test: Antitumor activity against human PC3 cells xenografted in BALB/cA nu/nu mouse assessed as tumor growth inhibition at 2 mg/kg, po measured on day 21 postinfection; type: functional, organism-based; set-up: dose 2 mg/kg; method in brief: as §4
[31] = tested on: PC-3; test: Antitumor activity against human PC3 cells xenografted in BALB/cA nu/nu mouse assessed as tumor growth inhibition at 4 mg/kg, po measured on day 21 postinfection; type: functional, organism-based; set-up: dose 4 mg/kg; method in brief: as §4
[32] = tested on: SGC-7901; test: Antitumor activity against human SGC7901 cells xenografted in BALB/cA nu/nu mouse assessed as tumor growth inhibition at 4 mg/kg, po; type: functional; set-up: scale not given: the % may be the effect or the level left; method in brief: as §4
[33] = tested on: SMMC-7721; test: Antitumor activity against human SMMC7721 cells xenografted in BALB/cA nu/nu mouse assessed as tumor growth inhibition at 1 to 4 mg/kg, po; type: functional, organism-based; method in brief: as §4
[34] = tested on: MDA-MB-468; test: Antitumor activity against human MDA-MB-468 cells xenografted in BALB/cA nu/nu mouse assessed as tumor growth inhibition at 1 to 4 mg/kg, po; type: functional, organism-based; method in brief: as §4
[35] = tested on: Mus musculus; test: Toxicity in BALB/cA nu/nu mouse assessed as mortality at 1 to 4 mg/kg, po; type: organism-based; set-up: dose 1-4 mg/kg, route oral; details: in vivo
Method in brief: (§5)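 Female-unspecified BALB/cA nu/nu mice, 4-5 weeks old, carried sc 1 mm³ tumor fragments in the right flank. At 100-200 mm³, mice were randomized six per group and given compound po daily in vehicle, with vehicle-only controls, over about 21 days. Endpoints were deaths, systemic toxicity, body weight, and gross anatomy of liver and kidney.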

[36] = tested on: Mus musculus; test: Systemic toxicity in BALB/cA nu/nu mouse at 1 to 4 mg/kg, po; type: organism-based; set-up: dose 1-4 mg/kg, route oral; details: in vivo; method in brief: as §5
[37] = tested on: Mus musculus; test: Toxicity in BALB/cA nu/nu mouse assessed as change in body weight at 1 to 4 mg/kg, po; type: organism-based; set-up: dose 1-4 mg/kg, route oral; details: in vivo; method in brief: as §5
[38] = tested on: Mus musculus; test: Toxicity in BALB/cA nu/nu mouse assessed as change in liver gross anatomy at 1 to 4 mg/kg, po; type: organism-based; set-up: dose 1-4 mg/kg, route oral; details: in vivo; method in brief: as §5
[39] = tested on: Mus musculus; test: Toxicity in BALB/cA nu/nu mouse assessed as change in kidney gross anatomy at 1 to 4 mg/kg, po; type: organism-based; set-up: dose 1-4 mg/kg, route oral; details: in vivo; method in brief: as §5
[40] = tested on: SK-OV-3; test: Antitumor activity against human SKOV3 cells xenografted in BALB/cA nu/nu mouse assessed as tumor growth inhibition at 1 mg/kg, po relative to control; type: functional; method in brief: as §4
[41] = tested on: A549; test: Cytotoxicity against human A549 cells after 72 hrs by SRB assay; details: A549, 72 h
[42] = tested on: SGC-7901; test: Cytotoxicity against human SGC7901 cells after 72 hrs by SRB assay; details: SGC-7901, 72 h
[43] = Cytotoxicity against multidrug-resistant human K562/A02 cells by MTT assay

CC(C)[C@]12O[C@H]1[C@@H]1O[C@]13[C@]1(O[C@H]1C[C@H]1C4=C(CC[C@@]13C)C(=O)OC4)[C@]21CO1
IC50 [1]: 421 nM | IC50 [2]: 251 nM | IC50 [3]: 270 nM | IC50 [4]: 180 nM | IC50 [5]: 100 nM | IC50 [6]: 2540 nM | IC50 [7]: 219 nM | IC50 [8]: 907 nM | IC50 [9]: 648 nM | IC50 [10]: 350 nM | IC50 [11]: 332 nM | IC50 [12]: 386 nM | IC50 [13]: 280 nM | IC50 [14]: 360 nM | IC50 [15]: 270 nM | IC50 [16]: 538 nM | IC50 [17]: 637 nM | IC50 [18]: 256 nM | IC50 [19]: 615 nM | IC50 [20]: 293 nM | IC50 [21]: 507 nM | IC50 [22]: 657 nM | IC50 [23]: 910 nM | Ratio IC50 [24]: 1.76 | Ratio IC50 [25]: 0.77 | Ratio IC50 [26]: 2.53 | Activity [27]: Active | Activity [28]: 87.5% | Activity [29]: 97.4% | Activity [30]: Active | Activity [31]: Active | Activity [32]: 75% | Activity [33]: inactive | Activity [34]: inactive | Activity [35]: Non-toxic | Activity [36]: Non-toxic | Activity [37]: Non-toxic | Activity [38]: Non-toxic | Activity [39]: Non-toxic | T/C [40]: 50.2% | IC50 [41]: 702 nM | IC50 [42]: 175 nM | IC50 [43]: 740 nM

CC(C)[C@]12O[C@H]1[C@@H]1O[C@]13[C@]1(O[C@H]1C=C1C4=C(CC[C@@]13C)C(=O)OC4)[C@]21CO1
IC50 [3]: 1800 nM | IC50 [4]: 1140 nM | IC50 [5]: 570 nM

CC(C)[C@]12O[C@H]1[C@@H]1O[C@]13[C@]1(O[C@H]1C[C@H]1C4=C(CC[C@@]13C)C(=O)OC4)[C@]21COS(=O)(=O)O1
IC50 [3]: 13900 nM | IC50 [4]: > 100000 nM | IC50 [5]: > 100000 nM

CC(C)[C@]1(O)[C@H](Cl)[C@@H]2O[C@]23[C@]2(O[C@H]2C[C@H]2C4=C(CC[C@@]23C)C(=O)OC4)[C@]12CO2
IC50 [3]: 470 nM | IC50 [4]: 210 nM | IC50 [5]: 140 nM

CC(C)[C@]12O[C@H]1[C@@H]1O[C@]13[C@]1(O[C@H]1C[C@H]1C4=C(CC[C@@]13C)C(=O)OC4)[C@@H]2O [TRIPTOLIDE]
IC50 [1]: 50 nM | IC50 [2]: 17 nM | IC50 [3]: 20 nM | IC50 [4]: 10 nM | IC50 [5]: 9 nM | IC50 [6]: 200 nM | IC50 [7]: 10 nM | IC50 [8]: 52 nM | IC50 [9]: 29 nM | IC50 [10]: 18 nM | IC50 [11]: 20 nM | IC50 [12]: 22 nM | IC50 [13]: 24 nM | IC50 [14]: 19 nM | IC50 [15]: 10 nM | IC50 [16]: 28 nM | IC50 [17]: 43 nM | IC50 [18]: 24 nM | IC50 [19]: 43 nM | IC50 [20]: 14 nM | IC50 [21]: 47 nM | IC50 [22]: 49 nM | IC50 [41]: 59 nM | IC50 [42]: 15 nM
